As a reminder, the IC50 is the concentration that inhibits the measured activity by half. By EC50 is commonly meant the concentration at which the effect is half-maximal. The term CC50 denotes the concentration at which the toxic effect on the cells reaches its halfway point.

Here are results for ten compounds from ChEMBL document CHEMBL3627667, “Novel halogenated 3-deazapurine, 7-deazapurine and alkylated 9-deazapurine derivatives of L-ascorbic or imino-L-ascorbic acid: Synthesis, antitumour and antiviral activity evaluations” (Eur J Med Chem, 2015).

A short description of data set [1]: Antiproliferative activity against human CEM/0 cells incubated for 72 hrs by MTT assay. The data set is classed as functional, cell-based, CCRF-CEM. A digest of the protocol:
(§1)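 Cells seeded at 5000 per well on day 0. Test agents added in five 10-fold dilutions (0.01–100 μM) for a further 72 h, with DMSO ≤0.1% as solvent control. Growth was read by MTT and absorbance converted to percentage growth against untreated cells on the same plate. IC50 came from linear regression on dose–response curves. Quadruplicate points, three independent experiments.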
(In general: Tetrazolium assays rely on reduction of a dye to a coloured formazan, in cell work by metabolically active cells.)

The nature of data set [2]: Antiproliferative activity against mouse L1210/0 cells incubated for 72 hrs by MTT assay. Format: functional, cell-based. A digest of the protocol: as §1
Data set [3] relates to HeLa. As to the kind of experiment: Antiproliferative activity against human HeLa cells incubated for 72 hrs by MTT assay. The data set is classed as functional, cell-based. A digest of the protocol: as §1
A short description of data set [4]: Antiproliferative activity against human MIAPaCa2 cells incubated for 72 hrs by MTT assay. The data set is classed as functional, cell-based, MIA PaCa-2. The procedure, abridged:
as §1

Data set [5] relates to HepG2. As to the kind of experiment: Antiproliferative activity against human HepG2 cells incubated for 72 hrs by MTT assay. Format: functional, cell-based. The procedure, abridged: as §1
Data set [6] concerns SW-620. As to the kind of experiment: Antiproliferative activity against human SW620 cells incubated for 72 hrs by MTT assay. Format: functional, cell-based. A digest of the protocol:
as §1

In data set [7] the test system is Mammalian orthoreovirus 1. As to the kind of experiment: Antiviral activity against Reovirus 1 expressed in African green monkey Vero cells assessed as reduction in cytopathogenicity. Format: functional, cell-based. The following applies: Mammalian orthoreovirus 1, Vero. A digest of the protocol:
(§2)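 Confluent Vero monolayers were inoculated with 100 CCID50 of virus in the presence of 5-fold serial compound dilutions. Cytopathicity was scored once it was complete in untreated infected controls. EC50 is the concentration giving 50% reduction of virus-induced cytopathogenicity.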
(Damage to the host cells serves as the signal in cytopathic effect assays.)

For data set [8], the system named is Human respirovirus 3. As to the kind of experiment: Antiviral activity against Parainfluenza virus 3 expressed in African green monkey Vero cells assessed as reduction in cytopathogenicity. Format: functional, organism-based. The following applies: Human respirovirus 3, Vero. A digest of the protocol:
as §2

A short description of data set [9]: Cytotoxicity against African green monkey Vero cells assessed as alteration in cell morphology by microscopy. Format: cell-based. The following applies: chlorocebus sabaeus. A digest of the protocol: (§3)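 MCC is the compound concentration causing a microscopically visible alteration of cell morphology in the cultures used for the antiviral assays.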
Data set [10] relates to Punta Toro virus. As to the kind of experiment: Antiviral activity against Punta Toro virus expressed in African green monkey Vero cells assessed as reduction in cytopathogenicity. Format: functional, organism-based. The procedure, abridged:
as §2

For data set [11], the system named is Sindbis virus. As to the kind of experiment: Antiviral activity against Sindbis virus expressed in African green monkey Vero cells assessed as reduction in cytopathogenicity. Format: functional, organism-based. A digest of the protocol: as §2
Data set [12] relates to Coxsackievirus B4. As to the kind of experiment: Antiviral activity against Coxsackievirus B4 expressed in African green monkey Vero cells assessed as reduction in cytopathogenicity. The data set is classed as functional, organism-based. The following applies: Enterovirus B. A digest of the protocol:
as §2

The test system of data set [13] is Human betaherpesvirus 5. As to the kind of experiment: Antiviral activity against Human cytomegalovirus AD169 expressed in HEL cells assessed as reduction in plaque formation incubated for 7 days by Giemsa stain based microscopy. The data set is classed as functional, organism-based. The following applies: Human betaherpesvirus 5, AD169, HEL, 168 h. The procedure, abridged: (§4)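 Confluent HEL fibroblasts were infected at 100 PFU per well. After 2 h, residual virus was removed and compound-containing medium added, in duplicate. After 7 days at 37 °C, cells were ethanol-fixed, Giemsa-stained and examined microscopically. EC50 was read from graphic plots of % cytopathogenicity versus concentration.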

Data set [14] has as its system HEL. As to the kind of experiment: Cytotoxicity against human HEL cells assessed as cell growth reduction incubated for 3 days. The following applies: 72 h. The data set is classed as cell-based. The procedure, abridged:
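HEL cells were seeded at 5 × 10^3 per well and allowed to proliferate for 24 h before compound-containing medium was added. After 3 days at 37 °C, cells were counted with a Coulter counter. CC50 (50% reduction of proliferation versus untreated controls) was estimated from graphic plots.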

Data set [15] concerns Human betaherpesvirus 5. As to the kind of experiment: Antiviral activity against Human cytomegalovirus Davis expressed in HEL cells assessed as reduction in plaque formation incubated for 7 days by Giemsa stain based microscopy. Format: functional, organism-based. The following applies: Human betaherpesvirus 5, Davis, 168 h. The procedure, abridged: as §4
The nature of data set [16]: Cytotoxicity against human HEL cells assessed as alteration in cell morphology incubated for 3 days by microscopy. Format: cell-based. The procedure, abridged:
as §3

Data set [17] relates to HeLa. As to the kind of experiment: Cytotoxicity against human HeLa cells assessed as cell growth reduction incubated for 3 days. Format: cell-based. The following applies: 72 h.
In data set [18] the test system is Human alphaherpesvirus 3. As to the kind of experiment: Antiviral activity against thymidine kinase deficient Varicella zoster virus 07-1 expressed in HEL cells assessed as reduction in plaque formation incubated for 5 days. The data set is classed as functional, organism-based. The following applies: Human alphaherpesvirus 3, 07-1, HEL, 120 h. The procedure, abridged: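 Confluent HEL cells in 96-well plates inoculated with TK-deficient VZV strain 07-1 at 20 PFU per well; residual virus removed after 2 h, then varying compound concentrations added in duplicate. EC50 = concentration reducing viral plaque formation by 50% versus untreated controls after 5 days.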

Data set [19] concerns Human alphaherpesvirus 3. As to the kind of experiment: Antiviral activity against Varicella zoster virus Oka expressed in HEL cells assessed as reduction in plaque formation incubated for 5 days. Format: functional, organism-based. The following applies: Human alphaherpesvirus 3, Oka, 120 h. A digest of the protocol: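 Confluent HEL cells were inoculated at 20 PFU per well of VZV. Residual virus was removed after 2 h, then compound dilutions were added in duplicate. EC50 is the concentration reducing plaque formation by 50% versus untreated controls after 5 days.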

As to `O=C1NC(O)(CCn2cnc3cncc(Br)c32)C(OCc2ccccc2)=C1OCc1ccccc1` (stereo not given), the IC50 in [1] (Homo sapiens, CCRF-CEM, 72 h) was 25 µM; in data set [2] (Mus musculus, L1210/0, 72 h) it was 50 µM; in data set [3] (Homo sapiens, HeLa, 72 h), 77 µM; in [4] (Homo sapiens, MIA PaCa-2, 72 h) it was 48.7 µM; in data set [5] (Homo sapiens, HepG2, 72 h), 66.5 µM; in [6] (Homo sapiens, SW-620, 72 h) it was over 100 µM.

`O=C1NC(O)(CCn2cnc3ccn(CCC4(O)NC(=O)C(OCc5ccccc5)=C4OCc4ccccc4)c3c2=O)C(OCc2ccccc2)=C1OCc1ccccc1` (stereo in doubt; 19): the IC50 was 4.9 µM in [1] (ccrf-cem); 7.6 µM in [2] (l1210/0); 18 µM in data set [3] (hela); 4.4 µM in data set [4] (mia paca-2); 52 µM in data set [5] (hepg2); 30.5 µM in data set [6] (sw-620).

With `Nc1ncnc2c1ncn2C[C@H](O)CO` [(S)-DHPA], the EC50 in [7], in data set [8], in data set [10], in data set [11] and in data set [12] was over 250 µM each time. Moreover, in [9], the MCC was over 250 µM.

`Nc1ccn(C[C@@H](CO)OCP(=O)(O)O)c(=O)n1` [CIDOFOVIR]: the values for the EC50 in data set [13] and in data set [15] were 0.61 µM and 0.51 µM, respectively. Besides, the 50% cytotoxic concentration (CC50) in [14] was 153 µM. The MCC at 72 h in data set [16] was over 300 µM.

With `O=C1O/C(=C\Cn2cnc3c(F)nc(F)c(Cl)c32)C(OCc2ccccc2)=C1OCc1ccccc1`, the EC50 in data set [7] is over 20 µM; in data set [8] it was over 20 µM; in data set [10] it was 12 µM; in data set [11] it was over 20 µM; in [13] it was 44.7 µM; in data set [15], 44.7 µM. Also, the EC50 in [12] stood at 14.5 µM. In addition, in [9], the MCC was at least 20 µM. Also, the IC50 is over 100 µM in [3] (Homo sapiens, HeLa, 72 h); 78 µM in data set [4] (Homo sapiens, MIA PaCa-2, 72 h); over 100 µM in data set [5] (Homo sapiens, HepG2, 72 h); 55 µM in data set [6] (Homo sapiens, SW-620, 72 h). Also, the CC50 in data set [14] was at least 100 µM. Moreover, the Activity result in data set [17] is “Non-toxic”. For the same compound, the MCC at 72 h in data set [16] is over 100 µM.

Take `O=C1O/C(=C\Cn2cnc3cncc(Br)c32)C(OCc2ccccc2)=C1OCc1ccccc1` (mixture of isomers): the IC50 came to 5.7 µM in [1] (Homo sapiens, CCRF-CEM, 72 h); 6.8 µM in data set [2] (Mus musculus, L1210/0, 72 h); 15 µM in data set [3] (Homo sapiens, HeLa, 72 h); 22.6 µM in [4] (Homo sapiens, MIA PaCa-2, 72 h); 46.9 µM in [5] (Homo sapiens, HepG2, 72 h); 32.9 µM in data set [6] (Homo sapiens, SW-620, 72 h).

As to `O=C1O/C(=C\Cn2cnc3ccn(C/C=C4\OC(=O)C(OCc5ccccc5)=C4OCc4ccccc4)c3c2=O)C(OCc2ccccc2)=C1OCc1ccccc1`, the EC50 in data set [7] was over 20 µM; in [8] it was over 20 µM; in [10], 6.7 µM; in [11], over 20 µM; in data set [18], 7.6 µM; in data set [12], over 20 µM. For the same compound, the EC50 in data set [19] was 13.8 µM. The IC50 was 19 µM in [1] (Homo sapiens, CCRF-CEM, 72 h); 4.5 µM in data set [2] (Mus musculus, L1210/0, 72 h); 5.6 µM in data set [3] (Homo sapiens, HeLa, 72 h); 26.2 µM in data set [4] (Homo sapiens, MIA PaCa-2, 72 h); over 100 µM in data set [5] (Homo sapiens, HepG2, 72 h); 47.2 µM in [6] (Homo sapiens, SW-620, 72 h). Also, the MCC in [9] is at least 20 µM.

With `Nc1nc(F)c(Cl)c2c1ncn2CCC1(O)NC(=O)C(OCc2ccccc2)=C1OCc1ccccc1` (stereo not given), the IC50 in data set [3] (Homo sapiens, HeLa, 72 h) is 39 µM; in [4] (Homo sapiens, MIA PaCa-2, 72 h) it was over 100 µM; in data set [5] (Homo sapiens, HepG2, 72 h), over 100 µM; in data set [6] (Homo sapiens, SW-620, 72 h), 59 µM.

Consider `O=C1O/C(=C\Cn2cnc3cc[nH]c3c2=O)C(OCc2ccccc2)=C1OCc1ccccc1`, for which the IC50 in [1] (Homo sapiens, CCRF-CEM, 72 h) was 16 µM; in data set [2] (Mus musculus, L1210/0, 72 h), 28 µM; in data set [3] (Homo sapiens, HeLa, 72 h), 27 µM; in data set [4] (Homo sapiens, MIA PaCa-2, 72 h), over 100 µM; in data set [5] (Homo sapiens, HepG2, 72 h), over 100 µM; in data set [6] (Homo sapiens, SW-620, 72 h), over 100 µM.

Turning to `O=c1[nH]cc(F)c(=O)[nH]1` [FLUOROURACIL], the IC50 came to 66.5 µM in data set [3] (Homo sapiens, HeLa, 72 h); 55.2 µM in data set [5] (Homo sapiens, HepG2, 72 h); 0.79 µM in data set [6] (Homo sapiens, SW-620, 72 h).
